Assay results as given in paper PMC8694313 (RSC Advances, 2021).
≈ marks a conversion by molar mass, not a printed value.

How the values were obtained:
[1] = system: carrageenan-induced paw edema; assay: Carrageenan induced hind paw edema assay; format: in vivo; details: rat, 100 mg kg^−1 p.o., mean ± SEM
How it was run: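 Rats, six per group, acclimatized one week (25 ± 2 °C, 12 h light/dark, standard pellets, water ad libitum). […] Paw volume measured by plethysmometer displacement to the lateral malleolus at 1, 3 and 6 h. Mean ± SEM.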

[2] = system: cotton pellet induced granuloma; assay: Cotton pellets induced granuloma assay; format: in vivo; details: rat, 100 mg kg^−1 p.o. for 8 d, mean ± SEM
How it was run: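 Two sterile 10 mg cotton pellets implanted ventrally in rats, six per group. […] On day 9 rats were killed under excess ether. Pellets were freed of tissue and weighed wet, then dried at 55 °C for 6 h or to constant weight. Granuloma equals dry weight minus cotton weight. Mean ± SEM.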

Staphylococcus aureus = assay: In vitro antibacterial MIC determination; format: cell-based
How it was run: (§1)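 Bacteria grown on nutrient agar, subcultured to log phase in nutrient broth, then diluted in sterile saline to about 10^5–10^6 CFU mL−1. Test compounds diluted in acetone, DMSO or diethyl ether (ether preferred). Saturated disks placed on spread-plated inoculum and incubated at 37 °C for 24 h. MIC determined across different compound concentrations, with streptomycin as standard.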

Pseudomonas aeruginosa = assay: In vitro antibacterial MIC determination; format: cell-based
How it was run: as §1

Rhizopus arrhizus = assay: In vitro antifungal MIC, poison plate technique; format: cell-based
Escherichia coli = assay: In vitro antibacterial MIC determination; format: cell-based
How it was run: as §1

Aspergillus niger = assay: In vitro antifungal MIC, poison plate technique; format: cell-based
COX-2 = target: T1, COX-2 (Ovis aries, UniProt P79208); assay: Colorimetric COX; format: biochemical, ovine; details: read-out: % inhibition of COX, COX-2
T1 sequence (P79208 17-603): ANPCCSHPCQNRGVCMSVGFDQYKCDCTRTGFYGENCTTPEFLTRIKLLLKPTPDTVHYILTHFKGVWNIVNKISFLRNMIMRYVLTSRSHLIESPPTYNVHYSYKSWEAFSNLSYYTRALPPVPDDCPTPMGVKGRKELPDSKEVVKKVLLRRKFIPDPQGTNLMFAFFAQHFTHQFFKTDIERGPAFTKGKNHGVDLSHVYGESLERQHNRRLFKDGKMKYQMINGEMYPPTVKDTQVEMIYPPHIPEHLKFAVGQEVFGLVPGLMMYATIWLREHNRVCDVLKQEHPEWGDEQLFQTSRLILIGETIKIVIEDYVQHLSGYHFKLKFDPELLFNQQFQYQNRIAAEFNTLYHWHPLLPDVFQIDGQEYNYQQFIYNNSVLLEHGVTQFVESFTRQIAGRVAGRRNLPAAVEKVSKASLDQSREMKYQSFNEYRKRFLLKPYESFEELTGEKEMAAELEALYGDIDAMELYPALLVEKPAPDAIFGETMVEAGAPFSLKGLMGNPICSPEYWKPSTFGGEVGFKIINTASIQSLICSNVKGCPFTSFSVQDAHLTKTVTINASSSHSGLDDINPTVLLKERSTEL

COX-1 = target: T2, COX-1 (Ovis aries, UniProt P05979); assay: Colorimetric COX; format: biochemical, ovine; details: read-out: % inhibition of COX, COX-1
T2 sequence (P05979 25-600): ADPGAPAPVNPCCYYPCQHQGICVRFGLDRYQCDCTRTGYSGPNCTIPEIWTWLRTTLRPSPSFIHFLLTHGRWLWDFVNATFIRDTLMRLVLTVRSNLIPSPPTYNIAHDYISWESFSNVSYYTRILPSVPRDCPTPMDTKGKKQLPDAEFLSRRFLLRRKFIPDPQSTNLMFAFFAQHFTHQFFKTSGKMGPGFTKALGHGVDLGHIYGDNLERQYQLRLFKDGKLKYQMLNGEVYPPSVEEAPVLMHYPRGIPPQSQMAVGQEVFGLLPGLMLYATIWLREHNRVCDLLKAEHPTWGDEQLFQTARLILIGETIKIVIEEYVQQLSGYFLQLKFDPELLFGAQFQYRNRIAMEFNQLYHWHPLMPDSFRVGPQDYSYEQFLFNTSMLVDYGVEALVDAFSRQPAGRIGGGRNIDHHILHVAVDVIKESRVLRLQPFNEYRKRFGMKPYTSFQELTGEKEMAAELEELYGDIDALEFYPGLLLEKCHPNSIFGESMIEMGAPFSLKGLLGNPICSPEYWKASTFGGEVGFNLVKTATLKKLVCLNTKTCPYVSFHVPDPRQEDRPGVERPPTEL

Aspergillus flavus = assay: In vitro antifungal MIC, poison plate technique; format: cell-based
Bacillus subtillis = assay: In vitro antibacterial MIC determination; format: cell-based
How it was run: as §1

RAW 264.7 cells [3] = assay: MTT assay, LPS-induced inflammation in RAW 264.7; format: cell-based, murine; details: RAW 264.7, pre-treatment 100 μM and 200 μM, then LPS; Fig. 4
How it was run: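 Mouse RAW 264.7 macrophages kept in high-glucose DMEM with 10% heat-inactivated FBS and 1% penicillin–streptomycin at 37 °C, 5% CO2. Cells seeded at 5 × 10^5 cells per mL, pretreated 1 h with test compound (100 or 200 μM), then stimulated with […] for 24 h. Medium replaced; 0.5 mg mL−1 MTT for 3 h; formazan dissolved in DMSO; OD read at 540 nm. Percent inflammation derived by subtracting percent viability relative to control.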

RAW 264.7 cells [4] = assay: Nitrite; format: cell-based, murine; details: RAW 264.7, 100 μM and 200 μM pre-treatment; Fig. 5
How it was run: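 RAW 264.7 cells (1 × 10^6) seeded in flasks and left to adhere overnight. Pretreated 1 h with test compound (100 or 200 μM), then 100 μM LPS for 24 h at 37 °C, 5% CO2. Supernatant mixed with an equal volume of Griess reagent (0.1% naphthylethylenediamine and 1% sulfanilamide, 1:1, in 5% phosphoric acid) for 10 min in the dark at room temperature; A540 read. Nitrite quantified from a NaNO2 standard curve (0.1–6.25 μM), expressed as μmol NO2−/mg protein. Triplicates.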

SMILES | Paw volume ([1]; 1 h after carrageenan) [mL] | Paw volume ([1]; 3 h after carrageenan) [mL] | Paw volume ([1]; 6 h after carrageenan) [mL] | Weight, Dry (cotton pellet) [2] [mg] | Weight, Wet (cotton pellet) [2] [mg] | MIC (Staphylococcus aureus) [µg/mL] | MIC (Pseudomonas aeruginosa) [µg/mL] | MIC (Rhizopus arrhizus) [µg/mL] | MIC (Escherichia coli) [µg/mL] | MIC (Aspergillus niger) [µg/mL] | inhibition at 100 µM (COX-2) [%] | inhibition at 200 µM (COX-2) [%] | inhibition at 100 µM (COX-1) [%] | inhibition at 200 µM (COX-1) [%] | MIC (Aspergillus flavus) [µg/mL] | MIC (Bacillus subtillis) [µg/mL] | anti-inflammatory activity against LPS induced cell death / inflammation (MTT) (RAW 264.7 cells [3]) | inhibition of LPS-induced NO production (RAW 264.7 cells [4])
Cc1ccc(-c2cc(C(F)(F)F)nn2-c2ccc(S(N)(=O)=O)cc2)cc1 [Celecoxib, reference compound] | 0.80 ± 0.50 | 0.98 ± 0.92 | 1.58 ± 0.22 | 78.80 ± 3.24 | 150.14 ± 3.46 |  |  |  |  |  |  |  |  |  |  |  |  | 
O=S(=O)(NC[C@@H](O)[C@@H]1CCc2cc(F)ccc2O1)c1ccc(F)cc1 [Compound 8a, N-((R)-2-((S)-6-Fluorochroman-2-yl)-2-hydroxyethyl)-4-fluorobenzenesulfonamide] |  |  |  |  |  | 21.9 ± 0.33 (≈ 59.2 µM) | 31.9 ± 1.04 (≈ 86.3 µM) | 22.8 ± 0.54 (≈ 61.7 µM) | 30.1 ± 0.72 (≈ 81.6 µM) | 22.3 ± 0.27 (≈ 60.4 µM) | 23.5 ± 0.55 | 38.64 ± 0.33 | 37.3 ± 0.32 | 45.5 ± 0.77 | 23.1 ± 0.25 (≈ 62.4 µM) | 31.6 ± 1.03 (≈ 85.5 µM) |  | 
O=S(=O)(NC[C@@H](O)[C@@H]1CCc2cc(F)ccc2O1)c1ccc(Br)cc1 [Compound 8b, 4-Bromo-N-((R)-2-((S)-6-fluorochroman-2-yl)-2-hydroxyethyl)benzenesulfonamide] | 0.52 ± 0.18 | 0.80 ± 0.38 | 1.06 ± 0.27 | 84.10 ± 1.67 | 182.50 ± 1.77 | 17.9 ± 0.61 (≈ 41.6 µM) | 22.4 ± 0.4 (≈ 52.1 µM) | 20.2 ± 0.65 (≈ 47 µM) | 12.7 ± 0.87 (≈ 29.5 µM) | 20.4 ± 0.87 (≈ 47.4 µM) | 34.4 ± 0.66 | 60.04 ± 0.24 | 46.1 ± 0.22 | 68.78 ± 0.43 | 17.81 ± 0.16 (≈ 41.4 µM) | 15.08 ± 0.08 (≈ 35 µM) | strong anti-inflammatory activity | strong inhibition
O=S(=O)(NC[C@@H](O)[C@@H]1CCc2cc(F)ccc2O1)c1cccs1 [Compound 8c, N-((R)-2-((S)-6-Fluorochroman-2-yl)-2-hydroxyethyl)thiophene-2-sulfonamide] | 0.60 ± 0.64 | 0.88 ± 0.31 | 1.11 ± 0.13 | 91.30 ± 1.72 | 148.62 ± 1.85 | 19.7 ± 0.62 (≈ 55 µM) | 22.2 ± 0.63 (≈ 62.1 µM) | 22.2 ± 0.83 (≈ 62.2 µM) | 17.1 ± 0.47 (≈ 47.9 µM) | 18.1 ± 0.46 (≈ 50.6 µM) | 40.4 ± 0.1 | 61.2 ± 0.72 | 51.1 ± 0.62 | 70.07 ± 0.7 | 16.7 ± 0.7 (≈ 46.8 µM) | 21.6 ± 0.44 (≈ 60.4 µM) | strong anti-inflammatory activity | strong inhibition
O=[N+]([O-])c1cc(S(=O)(=O)NC[C@@H](O)[C@@H]2CCc3cc(F)ccc3O2)ccc1Cl [Compound 8d, 4-Chloro-N-((R)-2-((S)-6-Fluorochroman-2-yl)-2-hydroxyethyl)-3-nitrobenzenesulfonamide] | 0.78 ± 0.88 | 1.08 ± 0.40 | 1.50 ± 0.64 |  |  | 17.4 ± 0.4 (≈ 40.5 µM) | 27.4 ± 0.65 (≈ 63.6 µM) | 18.6 ± 0.65 (≈ 43.3 µM) | 24.2 ± 0.72 (≈ 56.1 µM) | 15.3 ± 0.15 (≈ 35.5 µM) | 39.3 ± 0.77 | 63.88 ± 0.46 | 53.88 ± 0.3 | 69.64 ± 0.18 | 17 ± 0.7 (≈ 39.6 µM) | 18.3 ± 0.21 (≈ 42.5 µM) | strong anti-inflammatory activity | strong inhibition
